According to ChEMBL document CHEMBL4028810, “Synthesis and biological evaluation of novel chalcone derivatives as a new class of microtubule destabilizing agents” (Eur J Med Chem, 2017):

Legend:
MGC-803 = experiment: Cytotoxicity against human MGC803 cells after 48 hrs by MTT assay; format: functional, cell-based; conditions: MGC-803, 48 h
How it was run: (§1)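 Log-phase cells were seeded at about 1 × 10⁵ cells/mL in 96-well plates and allowed to settle 12 h at 37 °C in 5% CO₂. Compounds were added at five concentrations for 48 h. Absorbance was read at dual wavelength 570/630 nm. Survival was expressed as a percentage of control, and IC50 was calculated by the Bliss method (n = 5). Each test was run in triplicate.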

HeLa = experiment: Resistant factor, ratio of IC50 for human HeLa/TR cells to IC50 for human HeLa cells; format: functional
How it was run: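 The resistance index is IC50 on the paclitaxel-resistant line divided by IC50 on the parental sensitive line (A549 or HeLa). Both IC50 values come from the 48 h, five-concentration growth assay with 570/630 nm absorbance read-out and Bliss-method calculation.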

A549/TR = experiment: Cytotoxicity against human A549/TR cells after 48 hrs by MTT assay; format: functional, cell-based; how it was run: as §1
HepG2 = experiment: Cytotoxicity against human HepG2 cells after 48 hrs by MTT assay; format: functional, cell-based; conditions: HepG2, 48 h; how it was run: as §1
NCI-H460 [1] = experiment: Disruption of mitochondrial membrane potential in human NCI-H460 cells assessed as intact mitochondrial membrane potential at 10 uM after 24 hrs by JC-1 staining based flow cytometric method (reference value: 11.9%); format: functional
How it was run: (§2)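 NCI-H460 cells were treated 24 h at 5 or 10 µM, with untreated cells as control. The medium was replaced, and the JC-1 probe was added 20 min later. Cells were then pelleted at 2000 rpm, washed twice in ice-cold PBS and analysed by flow cytometry with excitation at 488 nm and emission at 530 and 590 nm.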

[2] = Cytotoxicity against human HeLa/TR cells after 48 hrs by MTT assay; format: functional, cell-based; how it was run: as §1
NCI-H460 [3] = experiment: Induction of apoptosis in human NCI-H460 cells assessed as necrotic cells at 5 uM after 24 hrs by Annexin V-FITC/propidium iodide staining based flow cytometric method (reference value: 1.84%); format: functional
NCI-H460 [4] = experiment: Disruption of mitochondrial membrane potential in human NCI-H460 cells assessed as intact mitochondrial membrane potential at 5 uM after 24 hrs by JC-1 staining based flow cytometric method (reference value: 11.9%); format: functional; how it was run: as §2
NCI-H460 [5] = experiment: Induction of apoptosis in human NCI-H460 cells assessed as increase in cytochrome c release from mitochondria to cytosol after 48 hrs by Western blot method; format: functional, cell-based
How it was run: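 NCI-H460 cells were treated 48 h at various concentrations. Cells were washed in ice-cold PBS and lysed on ice for 20 min, and lysates were spun at 20000 g and 4 °C for 5 min. Protein was quantified by BCA, and equal amounts were run on 12% SDS-PAGE and transferred to PVDF. Membranes were blocked in 5% milk/TBST, probed overnight at 4 °C with primary antibodies (β-actin as reference), then with peroxidase secondary for 2 h. Bands were detected by chemiluminescence.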

NCI-H460 [6] = experiment: Cell cycle arrest in human NCI-H460 cells assessed as accumulation at G2-phase at 5 uM after 48 hrs by propidium iodide staining based flow cytometric method (reference value: 2.37%); format: functional
NCI-H460 [7] = experiment: Induction of apoptosis in human NCI-H460 cells assessed as increase in ROS generation after 24 hrs by DCFH-DA staining based flow cytometric method; format: functional, cell-based
How it was run: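 NCI-H460 cells in six-well plates were treated 24 h at 5 or 10 µM, with untreated cells as control. Cells were pelleted at 2000 rpm, washed twice in ice-cold PBS and resuspended in 10 µM DCFH-DA in cell-free medium for 20 min at 37 °C in the dark. After two more PBS washes, fluorescence was read by flow cytometry.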

NCI-H460 [8] = experiment: Cell cycle arrest in human NCI-H460 cells assessed as accumulation at S-phase at 10 uM after 48 hrs by propidium iodide staining based flow cytometric method (reference value: 21.79%); format: functional

COc1ccc(/C=C/C(=O)c2cc(OC)c(OC)c(OC)c2)cc1OCC(=O)Nc1ccccc1Cl
IC50 (MGC-803): 8.42 µM
Ratio IC50 (HeLa): 1.31
IC50 (A549/TR): 6.25 µM
IC50 (HepG2): 4.06 µM
Activity (NCI-H460 [1]): 26.2%
IC50 [2]: 5.95 µM
Activity (NCI-H460 [3]): 1.1%
Activity (NCI-H460 [4]): 16.9%
Activity (NCI-H460 [5]): Dose-dependent effect
Activity (NCI-H460 [6]): 11.88%
Activity (NCI-H460 [7]): Dose-dependent effect
Activity (NCI-H460 [8]): 20.81%
